From ChEMBL document CHEMBL1155099, “Natural products in parallel synthesis: triazole libraries of nonactic acid” (2008)
Converted amounts (≈) assume the structure as drawn. The source made the active and inactive calls. How the calls were made is not given here.

Tests used:
Pseudomonas aeruginosa = assay: Antibacterial activity against Pseudomonas aeruginosa at 1 mM by almar blue dye reduction assay; format: functional, organism-based
Method in brief: (§1)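 Single-point primary screen at 1 mM using Alamar Blue dye reduction as the growth read-out.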

Cryptococcus neoformans [1] = assay: Antifungal activity against Cryptococcus neoformans at by almar blue dye reduction assay; format: functional
Method in brief: (§2)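 Compounds advanced from the 1 mM screen were tested over a dilution series, with a top concentration of 1 mM, using Alamar Blue dye reduction. MIC is the lowest concentration with no dye reduction. Where inhibition was partial with some growth at the top concentration, the value is reported as '>'.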

Bacillus anthracis [2] = assay: Antibacterial activity against Bacillus anthracis at 1mM by almar blue dye reduction assay; format: functional, organism-based
Candida albicans = assay: Antifungal activity against Candida albicans at 1 mM by almar blue dye reduction assay; format: functional, organism-based; method in brief: as §1
Staphylococcus aureus [3] = assay: Antibacterial activity against Staphylococcus aureus at 1 mM by almar blue dye reduction assay; format: functional, organism-based; method in brief: as §1
Bacillus cereus [4] = assay: Antibacterial activity against Bacillus cereus at 1 mM by almar blue dye reduction assay; format: functional, organism-based; method in brief: as §1
Escherichia coli = assay: Antibacterial activity against Escherichia coli at 1 mM by almar blue dye reduction assay; format: functional, organism-based; method in brief: as §1
Saccharomyces cerevisiae [5] = assay: Antifungal activity against Saccharomyces cerevisiae at 1 mM by almar blue dye reduction assay; format: functional, organism-based; method in brief: as §1
Bacillus subtilis [6] = assay: Antibacterial activity against Bacillus subtilis at 1 mM by almar blue dye reduction assay; format: functional, organism-based; method in brief: as §1
Bacillus subtilis [7] = assay: Antibacterial activity against Bacillus subtilis by almar blue dye reduction assay; format: functional; method in brief: as §2
Cryptococcus neoformans [8] = assay: Antifungal activity against Cryptococcus neoformans at 1 mM by almar blue dye reduction assay; format: functional, organism-based; method in brief: as §1
Bacillus cereus [9] = assay: Antibacterial activity against Bacillus cereus by almar blue dye reduction assay; format: functional; method in brief: as §2
Bacillus anthracis [10] = assay: Antibacterial activity against Bacillus anthracis by almar blue dye reduction assay; format: functional
Staphylococcus aureus [11] = assay: Antibacterial activity against Staphylococcus aureus by almar blue dye reduction assay; format: functional; method in brief: as §2
Saccharomyces cerevisiae [12] = assay: Antifungal activity against Saccharomyces cerevisiae by almar blue dye reduction assay; format: functional; method in brief: as §2

SMILES: CCN(CC)C(=O)[C@H](C)[C@H]1CC[C@@H](C[C@@H](C)n2cc(C#CCOc3cccc(OC)c3OC)nn2)O1
- Activity (Pseudomonas aeruginosa): inactive
- MIC (Cryptococcus neoformans [1]): 480 µg/mL (≈ 963 µM)
- Activity (Bacillus anthracis [2]): inactive
- Activity (Candida albicans): inactive
- Activity (Staphylococcus aureus [3]): inactive
- Activity (Bacillus cereus [4]): inactive
- Activity (Escherichia coli): inactive
- Activity (Saccharomyces cerevisiae [5]): inactive
- Activity (Bacillus subtilis [6]): inactive

SMILES: CCCCN(CC#Cc1cn([C@H](C)C[C@@H]2CC[C@H]([C@@H](C)C(=O)N3CCN(CC4CCCO4)CC3)O2)nn1)CCCC (stereo partly specified)
- Activity (Pseudomonas aeruginosa): inactive
- Activity (Bacillus anthracis [2]): inactive
- Activity (Candida albicans): inactive
- Activity (Staphylococcus aureus [3]): inactive
- Activity (Bacillus cereus [4]): inactive
- MIC (Bacillus subtilis [7]): 820 µg/mL (≈ 1440 µM)
- Activity (Escherichia coli): inactive
- Activity (Saccharomyces cerevisiae [5]): inactive
- Activity (Cryptococcus neoformans [8]): inactive

SMILES: Cc1cccc(NC(=O)OCC#Cc2cn([C@H](C)CC3CCC([C@@H](C)C(=O)N4CCN(CC5CCCO5)CC4)O3)nn2)c1 (single isomer, unassigned)
- Activity (Pseudomonas aeruginosa): inactive
- Activity (Bacillus anthracis [2]): inactive
- Activity (Candida albicans): inactive
- Activity (Staphylococcus aureus [3]): inactive
- MIC (Bacillus cereus [9]): 570 µg/mL (≈ 962 µM)
- Activity (Escherichia coli): inactive
- Activity (Saccharomyces cerevisiae [5]): inactive
- Activity (Cryptococcus neoformans [8]): inactive
- Activity (Bacillus subtilis [6]): inactive

SMILES: C[C@H](C[C@@H]1CC[C@H]([C@@H](C)C(=O)N2CCN(CC3CCCO3)CC2)O1)n1cc(C#Cc2ccc(-c3ccccc3)cc2)nn1 (stereo partly specified)
- Activity (Pseudomonas aeruginosa): inactive
- Activity (Bacillus anthracis [2]): inactive
- Activity (Candida albicans): inactive
- Activity (Staphylococcus aureus [3]): inactive
- Activity (Bacillus cereus [4]): inactive
- MIC (Bacillus subtilis [7]): 560 µg/mL (≈ 963 µM)
- Activity (Escherichia coli): inactive
- Activity (Saccharomyces cerevisiae [5]): inactive
- Activity (Cryptococcus neoformans [8]): inactive

SMILES: C[C@H](C[C@@H]1CC[C@H]([C@@H](C)C(=O)N(C)Cc2ccccc2)O1)n1cc(C#CCN(C)CCc2ccccc2)nn1
- Activity (Pseudomonas aeruginosa): inactive
- MIC (Cryptococcus neoformans [1]): 500 µg/mL (≈ 947 µM)
- Activity (Candida albicans): inactive
- MIC (Bacillus cereus [9]): 250 µg/mL (≈ 474 µM)
- MIC (Bacillus subtilis [7]): 250 µg/mL (≈ 474 µM)
- MIC (Bacillus anthracis [10]): 250 µg/mL (≈ 474 µM)
- Activity (Escherichia coli): inactive
- Activity (Saccharomyces cerevisiae [5]): inactive
- MIC (Staphylococcus aureus [11]): 500 µg/mL (≈ 947 µM)

SMILES: CCCCCC#Cc1cn([C@H](C)C[C@@H]2CC[C@H]([C@@H](C)C(=O)N(C)Cc3ccccc3)O2)nn1
- Activity (Pseudomonas aeruginosa): inactive
- MIC (Cryptococcus neoformans [1]): 430 µg/mL (≈ 954 µM)
- Activity (Candida albicans): inactive
- Activity (Staphylococcus aureus [3]): inactive
- MIC (Bacillus cereus [9]): 640 µg/mL (≈ 1420 µM)
- MIC (Bacillus anthracis [10]): 430 µg/mL (≈ 954 µM)
- Activity (Escherichia coli): inactive
- MIC (Saccharomyces cerevisiae [12]): 430 µg/mL (≈ 954 µM)
- Activity (Bacillus subtilis [6]): inactive

SMILES: C[C@H](C[C@@H]1CC[C@H]([C@@H](C)C(=O)N(C)Cc2ccccc2)O1)n1cc(C#Cc2ccccn2)nn1
- Activity (Pseudomonas aeruginosa): inactive
- Activity (Candida albicans): inactive
- Activity (Staphylococcus aureus [3]): inactive
- Activity (Bacillus cereus [4]): inactive
- MIC (Bacillus anthracis [10]): > 430 µg/mL
- Activity (Escherichia coli): inactive
- Activity (Saccharomyces cerevisiae [5]): inactive
- Activity (Cryptococcus neoformans [8]): inactive
- Activity (Bacillus subtilis [6]): inactive

SMILES: C[C@H](C[C@@H]1CC[C@H]([C@@H](C)C(=O)N2CCN(CC3CCCO3)CC2)O1)n1cc(C#Cc2ccc(C(F)(F)F)cc2)nn1 (stereo partly specified)
- Activity (Pseudomonas aeruginosa): inactive
- Activity (Bacillus anthracis [2]): inactive
- Activity (Candida albicans): inactive
- Activity (Staphylococcus aureus [3]): inactive
- Activity (Bacillus cereus [4]): inactive
- MIC (Bacillus subtilis [7]): 820 µg/mL (≈ 1430 µM)
- Activity (Escherichia coli): inactive
- Activity (Saccharomyces cerevisiae [5]): inactive
- Activity (Cryptococcus neoformans [8]): inactive

SMILES: C[C@H](C[C@@H]1CC[C@H]([C@@H](C)C(=O)N(C)Cc2ccccc2)O1)n1cc(C#CCC2CCCC2)nn1
- Activity (Pseudomonas aeruginosa): inactive
- MIC (Cryptococcus neoformans [1]): 219 µg/mL (≈ 473 µM)
- Activity (Candida albicans): inactive
- Activity (Staphylococcus aureus [3]): inactive
- MIC (Bacillus cereus [9]): 440 µg/mL (≈ 951 µM)
- MIC (Bacillus anthracis [10]): 440 µg/mL (≈ 951 µM)
- Activity (Escherichia coli): inactive
- MIC (Saccharomyces cerevisiae [12]): 220 µg/mL (≈ 476 µM)
- Activity (Bacillus subtilis [6]): inactive

SMILES: C[C@H](C[C@@H]1CC[C@H]([C@@H](C)C(=O)N2CCN(CC3CCCO3)CC2)O1)n1cc(C#Cc2cccc3ccccc23)nn1 (stereo partly specified)
- Activity (Pseudomonas aeruginosa): inactive
- Activity (Bacillus anthracis [2]): inactive
- Activity (Candida albicans): inactive
- Activity (Staphylococcus aureus [3]): inactive
- MIC (Bacillus cereus [9]): 260 µg/mL (≈ 468 µM)
- Activity (Bacillus cereus [4]): inactive
- MIC (Bacillus subtilis [7]): 790 µg/mL (≈ 1420 µM)
- MIC (Bacillus anthracis [10]): 263 µg/mL (≈ 473 µM)
- Activity (Escherichia coli): inactive
- Activity (Saccharomyces cerevisiae [5]): inactive
- Activity (Cryptococcus neoformans [8]): inactive
- Activity (Bacillus subtilis [6]): inactive

SMILES: CCN(CC)C(=O)[C@H](C)C1CCC(C[C@@H](C)n2cc(C#CCNC(=O)Nc3cccc(C)c3)nn2)O1 (single isomer, unassigned)
- Activity (Pseudomonas aeruginosa): inactive
- Activity (Bacillus anthracis [2]): inactive
- Activity (Candida albicans): inactive
- Activity (Staphylococcus aureus [3]): inactive
- Activity (Bacillus cereus [4]): inactive
- MIC (Bacillus subtilis [7]): 700 µg/mL (≈ 1420 µM)
- Activity (Escherichia coli): inactive
- Activity (Saccharomyces cerevisiae [5]): inactive
- Activity (Cryptococcus neoformans [8]): inactive

SMILES: CCN(CC)C(=O)[C@H](C)[C@H]1CC[C@@H](C[C@@H](C)n2cc(C#CCN3CCN(c4ccccc4)CC3)nn2)O1
- Activity (Pseudomonas aeruginosa): inactive
- Activity (Bacillus anthracis [2]): inactive
- Activity (Candida albicans): inactive
- Activity (Staphylococcus aureus [3]): inactive
- Activity (Bacillus cereus [4]): inactive
- Activity (Escherichia coli): inactive
- Activity (Saccharomyces cerevisiae [5]): inactive
- Activity (Cryptococcus neoformans [8]): inactive
- Activity (Bacillus subtilis [6]): inactive

SMILES: C[C@H](C[C@@H]1CC[C@H]([C@@H](C)C(=O)N(C)Cc2ccccc2)O1)n1cc(C#CCOc2ccc(Br)cc2)nn1
- Activity (Pseudomonas aeruginosa): inactive
- Activity (Bacillus anthracis [2]): inactive
- Activity (Candida albicans): inactive
- Activity (Staphylococcus aureus [3]): inactive
- Activity (Bacillus cereus [4]): inactive
- Activity (Escherichia coli): inactive
- Activity (Saccharomyces cerevisiae [5]): inactive
- Activity (Cryptococcus neoformans [8]): inactive
- Activity (Bacillus subtilis [6]): inactive

SMILES: C[C@H](C[C@@H]1CC[C@H]([C@@H](C)C(=O)N2CCN(CC3CCCO3)CC2)O1)n1cc(C#CCC2CCCC2)nn1 (stereo partly specified)
- Activity (Pseudomonas aeruginosa): inactive
- Activity (Bacillus anthracis [2]): inactive
- Activity (Candida albicans): inactive
- Activity (Staphylococcus aureus [3]): inactive
- Activity (Bacillus cereus [4]): inactive
- Activity (Escherichia coli): inactive
- Activity (Saccharomyces cerevisiae [5]): inactive
- Activity (Cryptococcus neoformans [8]): inactive
- Activity (Bacillus subtilis [6]): inactive

SMILES: CC(C)NC(=O)[C@H](C)[C@H]1CC[C@@H](C[C@@H](C)n2cc(C#CC3=CCCCC3)nn2)O1
- Activity (Pseudomonas aeruginosa): inactive
- Activity (Bacillus anthracis [2]): inactive
- Activity (Candida albicans): inactive
- Activity (Staphylococcus aureus [3]): inactive
- Activity (Bacillus cereus [4]): inactive
- Activity (Escherichia coli): inactive
- Activity (Saccharomyces cerevisiae [5]): inactive
- Activity (Cryptococcus neoformans [8]): inactive
- Activity (Bacillus subtilis [6]): inactive

SMILES: C[C@H](C[C@@H]1CC[C@H]([C@@H](C)C(=O)N(C)Cc2ccccc2)O1)n1cc(C#Cc2ccccc2[N+](=O)[O-])nn1
- Activity (Pseudomonas aeruginosa): inactive
- Activity (Bacillus anthracis [2]): inactive
- Activity (Candida albicans): inactive
- Activity (Staphylococcus aureus [3]): inactive
- Activity (Bacillus cereus [4]): inactive
- Activity (Escherichia coli): inactive
- Activity (Saccharomyces cerevisiae [5]): inactive
- Activity (Cryptococcus neoformans [8]): inactive
- Activity (Bacillus subtilis [6]): inactive

SMILES: CCCCCC#Cc1cn([C@H](C)C[C@@H]2CC[C@H]([C@@H](C)C(=O)N(CC)CC)O2)nn1
- Activity (Pseudomonas aeruginosa): inactive
- Activity (Bacillus anthracis [2]): inactive
- Activity (Candida albicans): inactive
- Activity (Staphylococcus aureus [3]): inactive
- Activity (Bacillus cereus [4]): inactive
- Activity (Escherichia coli): inactive
- Activity (Saccharomyces cerevisiae [5]): inactive
- Activity (Cryptococcus neoformans [8]): inactive
- Activity (Bacillus subtilis [6]): inactive
